Results taken from publication PMC4593509 (Medicinal chemistry research : an international journal for …, 2015).
≈ marks a conversion by molar mass, not a printed value. Like-named read-outs stand apart in the source and are kept apart here.

Experiments:
[1] = test system: NCI-H460; assay: MTT assay, cell viability after 72 h; assay type: cell-based, human; details: read-out: IC50 (at day 3)
Summary of the method: (§1)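 Cells were kept in RPMI-1640 with 10% FBS at 37 °C and 5% CO₂, grown to confluency, seeded at 5,000–7,000 per well, and incubated 24 h. Medium was replaced with medium holding test compound, diluted from a 1% DMSO/water suspension, in six replicates each in triplicate. After 72 h, MTT in PBS was added for 4 h. Medium was then removed, formazan dissolved in DMSO, and OD read at 540 nm.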

[2] = Water solubility from a filtered saturated solution, by weight; assay type: physicochemical; details: for solubility: thermodynamic from solid
[3] = test system: NSCLC cell lines NCI-H460, NCI-H1975, and HCC827; assay: MTT assay, values stated for the whole panel of NSCLC cell lines; assay type: cell-based, human; details: for IC50: Homo sapiens, 72 h, read-out: IC50 values against the panel of cancer cell lines
Summary of the method: as §1

[4] = test system: NCI-H1975; assay: MTT assay, cell viability after 72 h; assay type: cell-based, human; details: read-out: IC50 (at day 3)
Summary of the method: as §1

[5] = test system: HCC827; assay: MTT assay, cell viability after 72 h; assay type: cell-based, human; details: read-out: IC50 (at day 3)
Summary of the method: as §1

[6] = test system: NCI-H460 cell line; assay: Annexin V; assay type: cell-based, human; details: H460 cells
Summary of the method: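 NCI-H460 cells were seeded at 1×10^5 per well and left to adhere overnight. Test compound or cisplatin (40 µM) was diluted into medium from a 1% DMSO/water solution, and untreated controls got fresh medium, with 2 wells per treatment. After exposure, cells were washed twice in cold PBS and stained with FITC-Annexin V and PI in 1× binding buffer for 15 min at room temperature in the dark. Imaging used fluorescence microscopy at 10× and 20×.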

[7] = test system: PARP and caspase-3 in NCI-H460 cells; assay: Western blotting of apoptotic proteins caspase-3 and PARP; assay type: cell-based, human; details: 5 μM
Summary of the method: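 Confluent NCI-H460 cells, seeded at 1×10^5 per well in RPMI-1640 with 10% FBS and 1% pen-strep, were serum-starved 24 h, then treated. Cells were lysed in ice-cold Tris pH 7.5/Triton X-100 buffer with protease/phosphatase inhibitors. Equal lysate amounts were run on 4–12% SDS-PAGE and moved to PVDF, then probed with PARP, caspase-3 and GAPDH antibodies (1:1,000, 4 °C overnight) and HRP anti-rabbit (1:5,000). Detection was by ECL, with GAPDH reprobe for normalization and cisplatin lysates as control.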

[8] = treatment 6 h, IC23 and cisplatin at 40 μM

Row | SMILES | IC50 ([1]; Homo sapiens, NCI-H460, 72 h) [µM] | solubility ([2]; water) [µg/mL] | IC50 [3] [µM] | IC50 ([4]; Homo sapiens, NCI-H1975, 72 h) [µM] | IC50 ([5]; Homo sapiens, HCC827, 72 h) [µM] | further results
1 | CCn1c[n+](Cc2ccc3ccccc3c2)c(Cl)c1Cl.[Br-] [Compound 1, 4,5-dichloro-1-ethyl-3-(naphthalen-2-ylmethyl)-imidazolium bromide] | 26 | 13500 | ≥ 19 | > 30 | > 30 | –
2 | CCCn1c[n+](Cc2ccc3ccccc3c2)c(Cl)c1Cl.[Br-] [Compound 2, 4,5-dichloro-3-(naphthalen-2-ylmethyl)-1-propylimidazolium bromide] | 19 | 5200 | ≥ 19 | 22 | > 30 | –
3 | CC(C)n1c[n+](Cc2ccc3ccccc3c2)c(Cl)c1Cl.[Br-] [Compound 3, 4,5-dichloro-1-isopropyl-3-(naphthalen-2-ylmethyl)imidazolium bromide] | > 30 | 10800 | ≥ 19 | 20 | > 30 | –
4 | CCCCn1c[n+](Cc2ccc3ccccc3c2)c(Cl)c1Cl.[Br-] [Compound 4, 1-butyl-4,5-dichloro-3-(naphthalen-2-ylmethyl)-imidazolium bromide] | 13 | 5700 | – | 10 | 12 | –
5 | CCCCCn1c[n+](Cc2ccc3ccccc3c2)c(Cl)c1Cl.[Br-] [Compound 5, 4,5-dichloro-3-(naphthalen-2-ylmethyl)-1-pentylimidazolium bromide] | 10 | 3100 | 10 to 12 | 12 | 12 | –
6 | CCCCCCn1c[n+](Cc2ccc3ccccc3c2)c(Cl)c1Cl.[Br-] [Compound 6, 4,5-dichloro-1-hexyl-3-(naphthalen-2-ylmethyl)-imidazolium bromide] | 5 | 1400 | ≤ 10 | 5 | 8 | –
7 | CCCCCCCn1c[n+](Cc2ccc3ccccc3c2)c(Cl)c1Cl [Compound 7, 4,5-dichloro-1-heptyl-3-(naphthalen-2-ylmethyl)-imidazolium bromide] | 6 | – | ≤ 10 | 4 | 6 | –
8 | CCCCCCCCCn1c[n+](Cc2ccc3ccccc3c2)c(Cl)c1Cl.[Br-] [Compound 8, 4,5-dichloro-3-(naphthalen-2-ylmethyl)-1-nonylimidazolium bromide] | 10 | 300 | ≤ 10 | 3 | 3 | –
9 | CCCCCCCCCCCCn1c[n+](Cc2ccc3ccccc3c2)c(Cl)c1Cl [Compound 9, 4,5-dichloro-1-dodecyl-3-(naphthalen-2-ylmethyl)-imidazolium bromide] | 5 | – | ≤ 10 | 4 | – | –
10 | Clc1c(Cl)[n+](Cc2ccccc2)cn1Cc1ccccc1 [Compound 10, 1,3-dibenzyl-4,5-dichloroimidazolium bromide] | > 30 | – | – | > 30 | > 30 | –
11 | Clc1c(Cl)[n+](Cc2ccc3ccccc3c2)cn1Cc1ccccc1 [Compound 11, 1-benzyl-4,5-dichloro-3-(naphthalen-2-ylmethyl)-imidazolium bromide] | 15 | – | 12 to 15 | 12 | 15 | –
12 | [Br-].c1ccc2cc(Cn3cc[n+](Cc4ccc5ccccc5c4)c3)ccc2c1 [Compound 12, 1,3-bis(naphthalen-2-ylmethyl)imidazolium bromide] | 4 | – | – | 6 | 9 | stage of apoptosis (Annexin V / PI) [6, 8]: early stages of apoptosis
13 | c1ccc2cc(Cn3c[n+](Cc4ccc5ccccc5c4)c4ccccc43)ccc2c1 [Compound 13, 1,3-bis(naphthalen-2-ylmethyl)benzimidazolium bromide] | 3 | – | – | 4 | 5 | –
14 | Cn1c(=O)c2c(ncn2Cc2ccc3ccccc3c2)n(C)c1=O [Compound 14, 1,3-dimethyl-7-(naphthalen-2-ylmethyl)xanthine] | 8 | 800 (≈ 2500 µM) | – | 12 | 28 | –
15 | Cn1c(=O)c2c(n(C)c[n+]2Cc2ccc3ccccc3c2)n(C)c1=O.[I-] [Compound 15, 1,3,9-trimethyl-7-(naphthalen-2-ylmethyl)xanthinium iodide] | – | – | – | – | – | IC50 ([1]; NCI-H460, 72 h exposure, MTT): > 30 µM; H2O solubility ([2]; water, saturated solution stirred for several hours, filtered): 2600 µg/mL; anti-tumor activity against the three cell lines ([3]; NCI-H460, NCI-H1975, HCC827, result in words): no observable anti-tumor activity; IC50 ([4]; NCI-H1975, 72 h exposure, MTT): > 30 µM; IC50 ([5]; HCC827, 72 h exposure, MTT): > 30 µM
16 | Clc1ncn(CCc2cccc3ccccc23)c1Cl [Compound 16, 4,5-dichloro-1-(2-(naphthalen-1-yl)ethyl)-imidazole] | – | – | – | – | – | IC50 ([1]; NCI-H460, 72 h exposure, MTT): > 30 µM; IC50 ([4]; NCI-H1975, 72 h exposure, MTT): > 30 µM; IC50 ([5]; HCC827, 72 h exposure, MTT): > 30 µM
17 | Clc1c(Cl)[n+](CCc2cccc3ccccc23)cn1CCc1cccc2ccccc12.[Br-] [Compound 17, 4,5-dichloro-1,3-bis(2-(naphthalen-1-yl)ethyl)-imidazolium bromide] | 8 | 400 | – | 8 | 11 | –
18 | Clc1c(Cl)[n+](Cc2ccc3ccccc3c2)cn1CCc1cccc2ccccc12.[Br-] [Compound 18, 4,5-dichloro-1-(2-(naphthalen-1-yl)ethyl)-3-(naphthalen-2-ylmethyl)-imidazolium bromide] | 5 | 100 | – | 6 | 7 | water solubility compared to IC23 ([2]; result in words): did not show a significant increase
19 | Clc1c(Cl)[n+](Cc2ccccc2)cn1CCc1cccc2ccccc12 [Compound 19, 3-benzyl-4,5-dichloro-1-(2-(naphthalen-1-yl)ethyl)-imidazolium bromide] | 12 | – | – | 14 | > 30 | –
20 | Clc1ncn(CCc2ccc3ccccc3c2)c1Cl [Compound 20, 4,5-dichloro-1-(2-(naphthalen-2-yl)ethyl)-imidazole] | > 30 | – | – | > 30 | > 30 | –
21 | Clc1c(Cl)[n+](CCc2ccc3ccccc3c2)cn1CCc1ccc2ccccc2c1 [Compound 21, 4,5-Dichloro-1,3-bis(2-(naphthalen-2-yl)ethyl)-imidazolium bromide] | 8 | – | – | 8 | 8 | –
22 | Clc1c(Cl)[n+](Cc2ccc3ccccc3c2)cn1CCc1ccc2ccccc2c1 [Compound 22, 4,5-dichloro-1-(2-(naphthalen-2-yl)ethyl)-3-(naphthalen-2-ylmethyl)-imidazolium bromide] | 4 | – | – | 7 | 9 | –
23 | Clc1c(Cl)[n+](Cc2ccc3ccccc3n2)cn1Cc1ccc2ccccc2c1.[Br-] [Compound 23, 4,5-dichloro-1-(naphthalen-2-ylmethyl)-3-(quinolin-2-ylmethyl)imidazolium bromide] | 10 | 900 | – | 5 | 9 | increase in aqueous solubility from IC23 ([2]; relative to IC23): ≥ 10 fold
24 | Clc1c(Cl)[n+](Cc2ccc3ccccc3c2)cn1Cc1ccc2ccccc2c1.[Br-] [IC23, 4,5-dichloro-1,3-bis (naphthalen-2-ylmethyl)imidazolium bromide] | 5 | < 100 | – | 6 | 8 | PARP cleavage ([7]; H460 cell lysates, 12 h): presence of cleaved PARP; levels of procaspase-3 ([7]; H460 cell lysates, 12 h): substantial reduction; PARP-1 and procaspase-3 cleavage ([7]; H460 cells, 1 h): little PARP-1 and procaspase-3 cleavage; stage of apoptosis (Annexin V / PI) ([6]; treatment 1 h, IC23 at 40 μM): early stage of apoptosis; stage of apoptosis (Annexin V / PI) ([6]; treatment 3 h, IC23 at 40 μM): latestage apoptotic cells; stage of apoptosis (Annexin V / PI) [6, 8]: end stage of apoptosis
25 | N.N.[Cl][Pt][Cl] [cisplatin, reference compound] | – | – | – | – | – | IC50 ([1]; NCI-H460, 72 h exposure, MTT): 3 µM; PARP-1 cleavage and amount of procaspase-3 ([7]; H460 cells, 36 h): both PARP-1 cleavage and a reduced amount of procaspase-3; IC50 ([4]; NCI-H1975, 72 h exposure, MTT): 10 µM; IC50 ([5]; HCC827, 72 h exposure, MTT): 4 µM; stage of apoptosis (Annexin V / PI) [6, 8]: early-stage apoptosis
